Experimental data published in the array DNA melting data of Ke et al. (doi:10.1101/2024.01.08.574731).

How the values were obtained:
[1] = melting temperature; fluorescence melt of hairpins on a sequencing array, two-state fit, raised by 9.35 °C to match UV melts; settings: sodium 0.088 M
Procedure, shortened: (§1)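 Melting temperature and folding enthalpy were derived from bootstrapped two-state fits. The fitted temperatures were raised by 9.35 °C to agree with UV melts, and four replicates were combined by inverse variance. The underlying data were Cy3 fluorescence images of library hairpins, with annealed Cy3 and quencher oligos, on a sequenced MiSeq flow cell in 50 mM Na-HEPES pH 8.0, 25 mM NaCl, taken in 2.5 °C steps up to 60 °C, normalised to pre-quench Cy3 and to control constructs.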

[2] = folding enthalpy; higher = less favourable; fluorescence melt of hairpins on a sequencing array, two-state fit; settings: sodium 0.088 M
Procedure, shortened: as §1

Sequence | Tm [1] [°C] | folding enthalpy [2] [kcal/mol]
GACACCGAAAGGTCGTC ((((((....))).))) | 50.2 | -21.7
GACACCGAAAGGTCTGTC ((((((....)))..))) | 35.2 | -16.6
GACACCGAAAGGTGAGTC ((((((....)))..))) | 37.3 | -9.36
GACACCGAAAGGTTGGTC ((((((....)))..))) | 40.8 | -16.6
GACACCGGAAACGATGTC ((((.((....)).)))) | 45.2 | -29.6
GACACCGGAAACGGCGTC (((.(((....))).))) | 52.6 | -43
GACACGCGAAAGCGGTC (((.(((....)))))) | 56 | -15.3
GACACGGGAAACCACGTC (((..((....))..))) | 34.6 | -29
GACACGGGAAACCGCGTC (((.(((....))).))) | 50.9 | -47.8
GACACTACGAAAGTAGTC (((..(((....)))))) | 32.4 | -10.3
GACACTGAAAAGTGTC ((((((....)))))) | 58.6 | -34.5
GACAGACCGAAAGGTGTC (((..(((....)))))) | 44.3 | -19.5
GACAGACGAAAGTCGTC (((.(((....)))))) | 53 | -17.8
GACAGCCGAAAGGCGGTC (((.(((....))).))) | 67 | -20.1
GACAGCCGAAAGGCGTC (((.(((....)))))) | 60 | -12.7
GACAGCGAAAGCTCGGTC ((((((....)))..))) | 46.8 | -10.6
GACAGCGAAAGCTCGTC ((((((....))).))) | 50.5 | -19.6
GACAGCGAAAGCTCTGTC ((((((....)))..))) | 39.6 | -15.2
GACAGCGAAAGCTGAGTC ((((((....)))..))) | 39.2 | -8.14
GACAGCGAAAGCTGGGTC ((((((....)))..))) | 62 | -12.4
GACAGCGAAAGCTGTGTC ((((((....)))..))) | 56.9 | -10.8
GACAGCGAAAGCTTCGTC ((((((....)))..))) | 43.9 | -13
GACAGGACGAAAGTCGTC (((..(((....)))))) | 42.6 | -16.7
